Measurements from PMC9614283 (Journal of medicinal chemistry, 2017).

Tests used:
human recombinant PDE5A1 = human recombinant PDE5A1 (Homo sapiens, UniProt O76074); experiment: PDE5 fluorescent; assay type: biochemical
Procedure, shortened: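 Reactions ran 60 min at room temperature with 0.1-0.45 ng PDE5, 100 nM FAM-cGMP or FAM-cAMP substrate and test compound. Binding agent was then added for 60 min at room temperature, and fluorescence was read at ex 485/em 528 nm and converted to polarisation. Each concentration was run in duplicate. Activity was normalised between no compound (100%) and no enzyme and no compound (0%). IC50 came from sigmoidal non-linear regression; values are average ± S.E.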

PDE6C [1] = target: T1, PDE6C (Homo sapiens, UniProt P51160); conditions: read-out: PDE6C IC50; recombinant human enzyme; cited from earlier work
[2] = tested on: cGMP levels in the hippocampus of mice; conditions: dosed at 3 mg/kg; cited from earlier work
AD mouse models = conditions: pharmacological treatment of two different AD mouse models; cited from earlier work
[3] = tested on: cGMP levels in the hippocampus of mice; experiment: Hippocampal cGMP levels after foot shock; assay type: in vivo; conditions: WT mice, 3 mg/kg ip, 180 s after foot shock; not significant (p = 0.097)
Procedure, shortened: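 Male and female C57Bl6 mice, 2-3 months old (20-25 g), received 3 mg/kg i.p. in 2% DMSO & 2% Tween, or vehicle alone. Foot shock was given 30 min later. Mice were killed by cervical dislocation and decapitation 10 s, 1 min or 3 min after shock. Hippocampi were snap-frozen. cGMP was measured by enzyme immunoassay in duplicate and normalised to BCA protein. n=3 per group; t-test/2-way ANOVA.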

[4] = tested on: hippocampal long-term potentiation (LTP); experiment: Hippocampal slice LTP electrophysiology, acute bath perfusion; assay type: cell-based, mice; conditions: 50 nM bath perfusion
PDE6C [5] = target: T1, PDE6C; experiment: PDE6 fluorescent; assay type: biochemical; conditions: PDE6C vs PDE5A1

T1 sequence (P51160 whole entry): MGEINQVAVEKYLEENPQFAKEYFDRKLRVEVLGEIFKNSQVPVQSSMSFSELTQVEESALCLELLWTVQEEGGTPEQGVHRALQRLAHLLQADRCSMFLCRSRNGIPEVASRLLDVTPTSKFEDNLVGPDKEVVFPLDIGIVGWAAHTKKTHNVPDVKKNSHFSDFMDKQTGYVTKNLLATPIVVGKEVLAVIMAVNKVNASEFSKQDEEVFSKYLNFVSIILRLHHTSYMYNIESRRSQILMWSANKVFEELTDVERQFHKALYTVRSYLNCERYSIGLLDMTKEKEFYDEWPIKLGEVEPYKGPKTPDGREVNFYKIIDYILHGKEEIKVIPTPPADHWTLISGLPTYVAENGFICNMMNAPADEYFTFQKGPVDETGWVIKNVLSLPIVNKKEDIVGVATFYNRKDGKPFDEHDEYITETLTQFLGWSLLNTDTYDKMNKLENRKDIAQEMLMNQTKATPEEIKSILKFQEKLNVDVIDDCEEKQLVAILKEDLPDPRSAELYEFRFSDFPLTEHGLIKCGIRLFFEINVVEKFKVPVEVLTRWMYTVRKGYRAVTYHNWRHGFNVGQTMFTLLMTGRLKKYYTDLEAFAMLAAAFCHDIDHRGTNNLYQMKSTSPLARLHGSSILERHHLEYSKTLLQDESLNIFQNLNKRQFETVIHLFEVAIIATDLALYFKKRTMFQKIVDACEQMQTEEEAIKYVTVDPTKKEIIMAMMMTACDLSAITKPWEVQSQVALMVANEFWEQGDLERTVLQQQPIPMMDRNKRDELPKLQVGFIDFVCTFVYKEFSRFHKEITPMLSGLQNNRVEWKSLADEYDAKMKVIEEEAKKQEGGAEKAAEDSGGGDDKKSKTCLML

COc1ccc(CNc2c3c(nc4ccccc24)CCN(C(C)=O)C3)cc1Cl [17a, 1-(10-((3-Chloro-4-methoxybenzyl)amino)-3,4-dihydrobenzo[b][1,6]naphthyridin-2(1H)-yl)ethan-1-one]
IC50 (human recombinant PDE5A1): 0.11 ± 0.0033 µM

COc1ccc(CNc2c(CO)cnc3c(C4CC4)cc(C#N)cc23)cc1Cl [compound 1]
IC50 (PDE6C [1]): 0.339 µM
cGMP in the hippocampus of mice [2]: elevation
learning and memory (AD mouse models): rescues learning and memory

COc1ccc(CNc2c3c(nc4ccc(C#N)cc24)CCN(C(C)=O)C3)cc1Cl [compound 6c, 2-Acetyl-10-[(3-chloro-4-methoxybenzyl)amino]-1,2,3,4-tetrahydrobenzo[b][1,6]naphthyridine-8-carbonitrile]
increase of hippocampal cGMP levels [3]: slight increase
effect on LTP in WT slices [4]: did not have any effect

CCN1Cc2nc3ccc(C#N)cc3c(NCc3ccc(OC)c(Cl)c3)c2C1=O [compound 24a, 9-((3-Chloro-4-methoxybenzyl)amino)-2-ethyl-1-oxo-2,3-dihydro-1H-pyrrolo[3,4-b]quinoline-7-carbonitrile]
selectivity for PDE5 versus PDE6 (PDE6C [5]): ~ 100 fold
